High-throughput results deposited in PubChem BioAssay by several laboratories.
An excerpt weighted towards active compounds, which were near 5.2% of everything screened.
PfM18AAP inh-1: blocks P. falciparum M18 aspartyl aminopeptidase; recombinant PfM18AAP, H-Glu-NHMec fluorogenic cleavage; inhibition, % at 7.35 µM; 290,000 compounds, 1.2% hits;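 active means inhibition above the campaign mean inhibition over all tested compounds plus 3 SD, cut at about 28% in these data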
HCV NS3 hel inh: inhibitors of Hepatitis C virus NS3 helicase. NS3 helicase DNA unwinding, Cy5 molecular beacon fluorescence. inhibition, % at 10.9 µM. 290,000 compounds, 0.56% hits. AID 1800;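 active means inhibition above the mean of all tested compounds plus 3 SD, set per campaign, cut at about 35% in these data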
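System: Hepatitis C virus NS3 helicase domain fragment enzyme | Reagent: Annealed dual-labelled DNA beacon duplex, ATP-started | Compound dosing: 10.9 µM single point, 0.8% DMSO | Incubation: 1 h reaction at 25 °C, ATP-initiated | Technique: Cy5 fluorescence | Evaluation: Percent inhibition from t60/t0 fluorescence ratio | Benchmarks: Low DMSO, high thioflavine S at 110 µM | Replication: Singlicate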
core dimer inh: HCV core protein dimerization inhibition. inhibition, % at 5 µM. 300,000 compounds, 0.33% hits. TR-FRET GST/Flag-core106 dimerization, 1536-well;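 active means inhibition above the mean of all tested compounds plus 3 SD, set per screening campaign, cut at about 45% in these data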
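System: GST/Flag-tagged HCV core106 proteins. Incubation: compound-protein-antibody incubation 4 h at 22.5 °C. Technique: HTRF with 340 nm excitation, 617/671 nm emission. Medium: KF-containing HEPES buffer, pH 7.45, DTT, CHAPS, BSA. Read-out: inhibition (%) from 671 over 617 nm ratio. Also added: Eu(K)-anti-GST 90 ng/mL plus XL665-anti-Flag 1 µg/mL.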
ALR inh: inhibitors of human sulfhydryl oxidase ALR; purified ALR, DTT oxidation, H2O2 HRP-luminol luminescence; 290,000 compounds, 3.8% hits; inhibition, % (concentration not given with the values); P55789;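 active means mean replicate inhibition above about 79%, with every replicate also reaching it, limit read from the data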
Target sequence (P55789 whole entry, looked up): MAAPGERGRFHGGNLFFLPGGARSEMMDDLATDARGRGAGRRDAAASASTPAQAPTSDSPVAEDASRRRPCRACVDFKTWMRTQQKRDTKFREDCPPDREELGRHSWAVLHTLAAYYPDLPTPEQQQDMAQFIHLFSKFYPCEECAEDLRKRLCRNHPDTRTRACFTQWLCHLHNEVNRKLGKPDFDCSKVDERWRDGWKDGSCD
ZTA DNA inh: blocks Epstein-Barr virus ZTA, an EBNA-1 counter-screen; 320,000 compounds, 0.15% hits; AID 2234; ZTA-DNA binding, fluorescence polarization; P03206; inhibition, % at 11 µM; in the data active means inhibition above about 33%
EBNA-1 inhibitor: blocks EBNA-1 binding to DNA | EBNA-1 DNA binding, fluorescence polarization | inhibition, % at 14.8 µM | 300,000 compounds, 0.34% hits | AID 1950; in the data active means inhibition above about 28%
PfM18AAP inh-2: confirmation of Plasmodium falciparum M18 aspartyl aminopeptidase inhibitors. recombinant PfM18AAP, H-Glu-NHMec fluorogenic cleavage. inhibition, % at 7.35 µM. shares compounds with PfM18AAP inh-1. 2,400 compounds, 28% hits;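 active means mean inhibition over replicate wells above the hit cutoff set for the earlier primary screen, cut at about 29% in these data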
CTSL1 counter: counter-screen for PFM18AAP inhibitors: confirmation of human cathepsin L inhibitors; shares compounds with PfM18AAP inh-1; purified cathepsin L1, Z-Leu-Arg-MCA fluorescence; inhibition, % at 5.96 µM; 2,400 tested, under 10 active; AID 2178;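 active means average inhibition across replicates above the hit cutoff set in the earlier primary screen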
Target sequence (P07711 whole entry, looked up): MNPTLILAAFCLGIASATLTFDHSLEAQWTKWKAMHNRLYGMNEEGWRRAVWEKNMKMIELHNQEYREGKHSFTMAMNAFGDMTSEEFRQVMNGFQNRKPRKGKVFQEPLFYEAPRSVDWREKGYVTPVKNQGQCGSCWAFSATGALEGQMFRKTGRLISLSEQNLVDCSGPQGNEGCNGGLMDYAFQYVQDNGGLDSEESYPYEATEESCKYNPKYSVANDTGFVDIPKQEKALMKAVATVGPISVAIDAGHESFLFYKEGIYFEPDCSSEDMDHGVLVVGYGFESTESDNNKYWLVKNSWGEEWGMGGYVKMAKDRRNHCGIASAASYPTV
A number is an active result.

What do the screens show for `O=C(CCc1ccc(O)c(O)c1)NNC(=S)NCCc1ccccc1`?
PfM18AAP inh-1: 68; HCV NS3 hel inh: inactive; core dimer inh: inactive; ALR inh: 99; ZTA DNA inh: inactive; EBNA-1 inhibitor: inactive; PfM18AAP inh-2: 30; CTSL1 counter: inactive

Results for CCOC(=O)N1CCN(C(=O)CN(c2cccc(C(F)(F)F)c2)S(=O)(=O)c2ccccc2)CC1 ?
PfM18AAP inh-1: 37; HCV NS3 hel inh: inactive; core dimer inh: inactive; ALR inh: inactive; ZTA DNA inh: inactive; EBNA-1 inhibitor: inactive; PfM18AAP inh-2: inactive; CTSL1 counter: inactive

How did Cc1ccc(-c2csc(NC(=O)CN3C(=O)CCC3=O)n2)cc1 do in these assays?
PfM18AAP inh-1: inactive; HCV NS3 hel inh: inactive; core dimer inh: inactive; ALR inh: inactive; ZTA DNA inh: inactive; EBNA-1 inhibitor: inactive

What do the screens show for `O=C1/C(=C/c2ccco2)SC(=S)N1CCC(=O)N1CCCCC1CCO` (centres undefined)?
PfM18AAP inh-1: 32; HCV NS3 hel inh: inactive; core dimer inh: inactive; ZTA DNA inh: inactive; EBNA-1 inhibitor: inactive; PfM18AAP inh-2: inactive; CTSL1 counter: inactive

How did COc1ccc(Cn2nnnc2C(c2ccc(N(C)C)cc2)N2CCC(C(N)=O)CC2)cc1 (centres undefined) do in these assays?
PfM18AAP inh-1: inactive; HCV NS3 hel inh: inactive; core dimer inh: inactive; ALR inh: inactive; ZTA DNA inh: inactive; EBNA-1 inhibitor: inactive

Results for Cc1ccc(C(=O)n2nnc3ccccc32)cc1 ?
PfM18AAP inh-1: inactive; HCV NS3 hel inh: inactive; core dimer inh: inactive; ALR inh: inactive; ZTA DNA inh: inactive; EBNA-1 inhibitor: inactive

Results for CCOC(=O)Cc1csc(SCn2nnc3ccccc3c2=O)n1 ?
PfM18AAP inh-1: inactive; HCV NS3 hel inh: inactive; core dimer inh: inactive; ALR inh: inactive; ZTA DNA inh: inactive; EBNA-1 inhibitor: inactive

Results for CCCc1cc(=O)[nH]c(SCC(=O)Nc2ccc(N3CCCCC3)cc2)n1 ?
ALR inh: inactive

What do the screens show for `Cc1ccc(/C=C/C(=O)Nc2ccc(S(N)(=O)=O)cc2)o1`?
PfM18AAP inh-1: inactive; HCV NS3 hel inh: inactive; core dimer inh: inactive; ALR inh: inactive; ZTA DNA inh: inactive; EBNA-1 inhibitor: inactive

Results for CC(C)(C)n1nnnc1C(c1cccnc1)N1CCOCC1 (centres undefined) ?
PfM18AAP inh-1: inactive; HCV NS3 hel inh: inactive; core dimer inh: inactive; ZTA DNA inh: inactive; EBNA-1 inhibitor: inactive

What do the screens show for `CCOC(=O)NC1(NCC(C)C)Oc2ccccc2O1`?
PfM18AAP inh-1: 66; HCV NS3 hel inh: inactive; core dimer inh: inactive; ALR inh: inactive; ZTA DNA inh: inactive; EBNA-1 inhibitor: inactive; PfM18AAP inh-2: 34; CTSL1 counter: inactive

Results for CC(C)CSC1=NSC2=NC(=O)/C(=C\c3coc4ccccc4c3=O)C(=N)N12 ?
PfM18AAP inh-1: inactive; HCV NS3 hel inh: inactive; core dimer inh: inactive; ALR inh: inactive; ZTA DNA inh: inactive; EBNA-1 inhibitor: inactive

Results for O=C(N/N=C/c1ccc(O)c(O)c1)N/N=C/c1ccc(O)c(O)c1 ?
PfM18AAP inh-1: 80; HCV NS3 hel inh: inactive; ALR inh: 100; PfM18AAP inh-2: 64; CTSL1 counter: inactive

What do the screens show for `Cc1ccc(-n2c(N)c(C(=O)N3CCN(C)CC3)sc2=S)cc1`?
PfM18AAP inh-1: 59; HCV NS3 hel inh: inactive; core dimer inh: inactive; ALR inh: inactive; ZTA DNA inh: inactive; EBNA-1 inhibitor: inactive; PfM18AAP inh-2: inactive; CTSL1 counter: inactive

What do the screens show for `O=C(NNc1nc2ccccc2s1)Nc1ccc(F)cc1`?
PfM18AAP inh-1: 60; HCV NS3 hel inh: inactive; core dimer inh: inactive; ALR inh: inactive; ZTA DNA inh: inactive; EBNA-1 inhibitor: inactive; PfM18AAP inh-2: 34; CTSL1 counter: inactive

What do the screens show for `O=C1NC(=S)N/C1=C/c1ccc2ccccc2c1`?
PfM18AAP inh-1: inactive; HCV NS3 hel inh: inactive; core dimer inh: inactive; ALR inh: inactive; ZTA DNA inh: inactive; EBNA-1 inhibitor: inactive

What do the screens show for `Cc1cccc(NC(=O)CSc2nnc(-c3ccc(S(=O)(=O)N4CCCC4)cc3)o2)c1`?
PfM18AAP inh-1: inactive; HCV NS3 hel inh: inactive; core dimer inh: inactive; ALR inh: inactive; ZTA DNA inh: inactive; EBNA-1 inhibitor: inactive
